Data reported in ChEMBL document CHEMBL4265971, “Modified carbazoles destabilize microtubules and kill glioblastoma multiform cells” (Eur J Med Chem, 2018).
Calls of active or inactive are those of the source. The calls are words filed in the database; no cut-off is given here.

Tests used:
[1] = tested on: T98G; test: Cytotoxicity against human T98G cells assessed as cell killing at 100 nM after 72 hrs by WST-1 assay relative to control; format: functional
Procedure, shortened: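 T98G human GBM cells (ATCC, STR-authenticated, under 6 months in culture) grown in DMEM with 10% FBS and penicillin/streptomycin, 37 °C, 5% CO2. Exposed to increasing compound concentrations in DMSO (0.1% final) for 72 h, then WST-1 viability read. Maximal killing is the largest % viability reduction versus vehicle over the concentrations tested. Mean of ≥3 independent experiments in triplicate.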

[2] = tested on: T98G; test: Cytotoxicity against human T98G cells after 72 hrs by WST-1 assay; format: functional, cell-based
Procedure, shortened: (§1)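 Viability read with WST-1 72 h after treatment with increasing concentrations; DMSO vehicle 0.1% final. T98G and HepG2 grown in DMEM/10% FBS/pen-strep at 37 °C, 5% CO2. Patient-derived GBM cells (WHO grade IV; proneural, classical, mesenchymal) grown in NeuroCult NSA with B-27, 20 ng/mL EGF and 20 ng/mL FGF2. EC50 from curve fit, reported only when extrapolable. Mean of ≥3 independent experiments in triplicate.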

[3] = tested on: HCC 2998; test: Cytotoxicity against human HCC2998 cells after 48 hrs by sulforhodamine B assay; format: functional, cell-based
[4] = tested on: SF-295; test: Cytotoxicity against human SF295 cells after 48 hrs by sulforhodamine B assay; format: functional, cell-based
[5] = tested on: HepG2; test: Cytotoxicity against human HepG2 cells after 72 hrs by WST-1 assay; format: functional, cell-based; settings: HepG2, 72 h; procedure, shortened: as §1
[6] = tested on: GBM; test: Cytotoxicity against patient-derived proneural GBM cells assessed as cell killing at 1 uM after 72 hrs by WST-1 assay relative to control; format: functional, Homo sapiens
Procedure, shortened: (§2)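 Maximal killing is the largest % loss of viability against 0.1% DMSO vehicle, read by WST-1 72 h after treatment, at the stated concentration. T98G/HepG2 grown in DMEM/10% FBS; patient-derived GBM grown in NeuroCult NSA with B-27, EGF and FGF2 (20 ng/mL each). Mean ± SEM of ≥3 independent experiments in triplicate.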

[7] = tested on: COLO 205; test: Cytotoxicity against human COLO205 cells after 48 hrs by sulforhodamine B assay; format: functional, cell-based
[8] = Induction of bovine brain microtubule destabilization assessed as increase in free tubulin levels after 15 mins by Coomassie G-250 staining-based polyacrylamide gel electrophoresis method; parameters: species or system Bos taurus
Procedure, shortened: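 Bovine brain tubulin purified, polymerized into MTs and sheared. Sheared MTs incubated with compound at 37 °C for 15 min, then centrifuged 10 min at 42,000 rpm at 37 °C. Supernatant (free tubulin) and pellet (MT) run on polyacrylamide gels. EC50 from representative experiments repeated three times.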

[9] = Inhibition of bovine brain t in presence of 0.4 mM GTP; parameters: species or system Bos taurus
[10] = tested on: HepG2; test: Cytotoxicity against human HepG2 cells assessed as cell killing at 0.6 uM after 72 hrs by WST-1 assay relative to control; format: functional; procedure, shortened: as §2
[11] = tested on: GBM; test: Cytotoxicity against patient-derived classical GBM cells after 72 hrs by WST-1 assay; format: functional, cell-based; settings: Homo sapiens; procedure, shortened: as §1
[12] = species on record: Bos taurus; test: Inhibition of [3H]colchicine binding to bovine brain tubulin at 1 uM after 1 hr liquid scintillation counting assay relative to control
[13] = species on record: Bos taurus; test: Inhibition of [3H]colchicine binding to bovine brain tubulin at 5 uM after 1 hr liquid scintillation counting assay relative to control
[14] = tested on: GBM; test: Cytotoxicity against patient-derived proneural GBM cells after 72 hrs by WST-1 assay; format: functional, cell-based; settings: Homo sapiens; procedure, shortened: as §1
[15] = tested on: HT-29; test: Cytotoxicity against human HT-29 cells after 48 hrs by sulforhodamine B assay; format: functional, cell-based
[16] = tested on: GBM; test: Cytotoxicity against patient-derived mesenchymal GBM cells after 72 hrs by WST-1 assay; format: functional, cell-based; settings: Homo sapiens; procedure, shortened: as §1
[17] = tested on: T98G; test: Cytotoxicity against human T98G cells assessed as cell killing at 1 uM after 72 hrs by WST-1 assay relative to control; format: functional; procedure, shortened: as §2
[18] = tested on: GBM; test: Cytotoxicity against patient-derived classical GBM cells assessed as cell killing at 1 uM after 72 hrs by WST-1 assay relative to control; format: functional, Homo sapiens; procedure, shortened: as §2
[19] = tested on: GBM; test: Cytotoxicity against patient-derived mesenchymal GBM cells assessed as cell killing at 1 uM after 72 hrs by WST-1 assay relative to control; format: functional, Homo sapiens; procedure, shortened: as §2
[20] = tested on: SF-539; test: Cytotoxicity against human SF539 cells after 48 hrs by sulforhodamine B assay; format: functional, cell-based
[21] = tested on: T98G; test: Cytotoxicity against human T98G cells assessed as cell killing at 10 uM after 72 hrs by WST-1 assay relative to control; format: functional; procedure, shortened: as §2
[22] = tested on: T98G; test: Cytotoxicity against human T98G cells assessed as cell killing at 3 uM after 72 hrs by WST-1 assay relative to control; format: functional; procedure, shortened: as §2
[23] = tested on: HepG2; test: Cytotoxicity against human HepG2 cells assessed as cell killing at 10 uM after 72 hrs by WST-1 assay relative to control; format: functional; procedure, shortened: as §2
[24] = tested on: GBM; test: Cytotoxicity against patient-derived mesenchymal GBM cells assessed as cell killing at 3 uM after 72 hrs by WST-1 assay relative to control; format: functional, Homo sapiens; procedure, shortened: as §2
[25] = tested on: GBM; test: Cytotoxicity against patient-derived classical GBM cells assessed as cell killing at 3 uM after 72 hrs by WST-1 assay relative to control; format: functional, Homo sapiens; procedure, shortened: as §2
[26] = tested on: GBM; test: Cytotoxicity against patient-derived proneural GBM cells assessed as cell killing at 5.6 uM after 72 hrs by WST-1 assay relative to control; format: functional, Homo sapiens
Procedure, shortened: (§3)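 Patient-derived GBM cells come from freshly resected WHO grade IV tumours. They are subtyped proneural, classical or mesenchymal and kept in NeuroCult NSA medium with B-27, 20 ng/mL EGF and 20 ng/mL FGF2. Cells were treated with increasing compound concentrations (DMSO 0.1% final). Viability was read by WST-1 after 72 h. Maximal killing is the largest % reduction versus vehicle. Mean of ≥3 independent experiments in triplicate.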

[27] = tested on: HepG2; test: Cytotoxicity against human HepG2 cells assessed as cell killing at 5.6 uM after 72 hrs by WST-1 assay relative to control; format: functional; procedure, shortened: as §2
[28] = tested on: GBM; test: Cytotoxicity against patient-derived classical GBM cells assessed as cell killing at 5.6 uM after 72 hrs by WST-1 assay relative to control; format: functional, Homo sapiens; procedure, shortened: as §3
[29] = tested on: GBM; test: Cytotoxicity against patient-derived mesenchymal GBM cells assessed as cell killing at 10 uM after 72 hrs by WST-1 assay relative to control; format: functional, Homo sapiens; procedure, shortened: as §3

## CCn1c2ccccc2c2cc(C(=O)c3cccc4c3NCCC4)ccc21
[1]
  %max: -18%
[2]
  EC50: > 10000 nM

## CCn1c2ccccc2c2cc(C(=O)c3cccc4ncccc34)ccc21
[3]
  Activity: Active
[4]
  Activity: Active
[5]
  EC50: 66 nM
[6]
  %max: 44.8%
[7]
  Activity: Active
[8]
  EC50: 3400 nM
[9]
  IC50: 890 nM
[10]
  %max: 28.6%
[11]
  EC50: 407 nM
[12]
  inhibition: 61%
[13]
  inhibition: 91%
[14]
  EC50: 316 nM
[15]
  Activity: Active
[16]
  EC50: 335 nM
[17]
  %max: 74.4%
[18]
  %max: 53.9%
[2]
  EC50: 184 nM
[19]
  %max: 58.9%
[20]
  Activity: Active

## CCn1c2ccc(C(=O)c3ccc(C)c4ccccc34)cc2c2ccc(OC)cc21
[21]
  %max: 71.6%
[2]
  EC50: 2600 nM

## CCn1c2ccccc2c2cc(C(=O)c3cccc4cccnc34)ccc21
[21]
  %max: 60%
[2]
  EC50: 8800 nM

## CCn1c2ccccc2c2cc(C(=S)c3ccc(C)c4ccccc34)ccc21
[22]
  %max: -17%
[2]
  EC50: > 10000 nM

## CCn1c2ccccc2c2cc(C(O)c3ccc(C)c4ccccc34)ccc21 (centres undefined)
[3]
  Activity: Active
[4]
  Activity: Active
[5]
  EC50: 101 nM
[23]
  %max: 30.8%
[24]
  %max: 50.6%
[6]
  %max: 44%
[7]
  Activity: Active
[8]
  EC50: 6400 nM
[22]
  %max: 72.8%
[9]
  IC50: 1600 nM
[11]
  EC50: 633 nM
[13]
  inhibition: 70%
[14]
  EC50: 630 nM
[15]
  Activity: Active
[16]
  EC50: 386 nM
[2]
  EC50: 560 nM
[20]
  Activity: Active
[25]
  %max: 56%

## CCn1c2ccccc2c2cc(C(=O)c3ccc(C)cc3)ccc21
[22]
  %max: 83.6%
[2]
  EC50: 993 nM

## Cc1ccc(C(=O)n2c3ccccc3c3ccccc32)c2ccccc12
[21]
  %max: 89.1%
[2]
  EC50: 957 nM

## CCn1c2ccccc2c2cc(C(=O)Cc3ccccc3)ccc21
[21]
  %max: 14%
[2]
  EC50: > 10000 nM

## CCn1c2ccccc2c2cc(C(=O)c3ccc(Cl)cc3)ccc21
[21]
  %max: 71.1%
[2]
  EC50: 1500 nM

## CCn1c2ccccc2c2cc(C(=O)c3ccc(F)cc3)ccc21
[21]
  %max: 54.8%
[2]
  EC50: 8000 nM

## CCCn1c2ccccc2c2cc(C(=O)c3ccc(C)c4ccccc34)ccc21
[21]
  %max: 16.3%
[2]
  EC50: > 10000 nM

## CCn1c2ccccc2c2cc(C(=O)N3CCCc4ccccc43)ccc21
[8]
  EC50: 5300 nM
[26]
  %max: 98.9%
[9]
  IC50: 4400 nM
[27]
  %max: 8.3%
[11]
  EC50: 846 nM
[13]
  inhibition: 41%
[14]
  EC50: 613 nM
[16]
  EC50: 1820 nM
[17]
  %max: 89%
[28]
  %max: 98.6%
[29]
  %max: 97.2%
[2]
  EC50: 757 nM

## CCn1c2ccccc2c2cc(C(=O)c3ccc(C)c4ccccc34)ccc21
[3]
  Activity: Active
[4]
  Activity: Active
[5]
  EC50: 1690 nM
[7]
  Activity: Active
[8]
  EC50: 2100 nM
[9]
  IC50: 1400 nM
[27]
  %max: 25%
[11]
  EC50: 698 nM
[13]
  inhibition: 53%
[14]
  EC50: 542 nM
[15]
  Activity: Active
[16]
  EC50: 268 nM
[21]
  %max: 45.3%
[2]
  EC50: 87 nM
[19]
  %max: 64.3%
[20]
  Activity: Active
[25]
  %max: 47.9%

## Cc1ccc(C(=O)c2ccc3c(c2)c2ccccc2n3CC(F)(F)F)c2ccccc12
[21]
  %max: 35.6%
[2]
  EC50: 5600 nM

## CCn1c2ccccc2c2cc(C(=O)c3cccc4ccccc34)ccc21
[21]
  %max: 72%
[2]
  EC50: 1700 nM

## CCn1c2ccccc2c2cc(C(=O)N3CCN(C)CC3)ccc21
[21]
  %max: 13.2%
[2]
  EC50: > 10000 nM

## CCn1c2c(c3ccccc31)CN(C(=O)c1ccc(C)c3ccccc13)CC2
[22]
  %max: 45.1%
[2]
  EC50: > 10000 nM
